# The full list was thinned out, with hits kept by preference.
# Insulin prom act – TRM-6 insulin promoter activation. TRM-6 cells (human fetal islet line), insulin promoter eGFP reporter, imaging; plate-scaled: unstimulated 0, stimulated control 100. activation, % at 2 µM. actives 0.81% (n = 130,000);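 active = activation at 2 µM above a set limit, confirmed on inspection of the cell images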;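 also: share of cells whose green reporter signal exceeds an intensity cutoff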
#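 Test system: TRM-6 insulin promoter–eGFP reporter cells / Quantity: 1,000 cells per well / Reagent: tamoxifen inducer, 0.75 µM, in seeding medium / Compound dosing: 2 µM final, single concentration / Schedule: overnight tamoxifen, then two-day compound incubation at 37 °C / Measured by: automated fluorescence imaging of paraformaldehyde-fixed, Hoechst-counterstained cells, green channel / Read-out: percent activation from GFP-positive cell fraction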
# Numbers without * were called inactive.
SMILES,Insulin prom act
COC(=O)c1nn(-c2ccccc2)c(=O)cc1Sc1ccc(Cl)cc1,122
C=CCn1c(SCC(=O)c2ccc(OC)cc2)nnc1-c1cc2cccc(OC)c2o1,-5
Cc1ccc(C(=O)OCC2OC3OC(C)(C)OC3C2O)cc1 (stereo unspecified),10
COC(=O)C(C)Oc1cc(OC(C)C(=O)OC)c2c(C)c(Cl)c(=O)oc2c1 (stereo unspecified),-7
O=C(c1cccs1)N1CCN(Cc2ccccn2)CC1,4
Cc1cc(C)c(NC(=O)CN2C(=O)NC3(CCCCC3)C2=O)c(C)c1,-6
CC(C)c1ccc(-c2nnn(Cc3nc4ccccc4s3)n2)cc1,8
Cc1nnc(SCC(=O)N2CCCCCC2)n(N)c1=O,0
Cc1ccc(-c2nc(NCc3ccco3)n(S(C)(=O)=O)n2)cc1,-8
COC(=O)c1ccc(NC(=O)COc2ccc(S(=O)(=O)NC(C)C)cc2)cc1,226
Cc1c(NC(=O)c2ccc3ncccc3c2)c(=O)n(-c2ccccc2)n1C,-5
O=C(CCCN1C(=O)c2ccccc2C1=O)NC1=NCCS1,0
CCOC(=O)C1CCN(S(=O)(=O)c2ccc(C)c(C)c2)CC1,206*
Cc1ccc(C)c(N(CC(=O)NN=C2CCN(C)CC2)S(=O)(=O)c2ccccc2)c1,-8
O=C1CC(c2cc3c(cc2Br)OCO3)C2=C(CCCC2=O)N1 (stereo unspecified),6
COCC(=O)NC1CC2CCC(C1)N2C(=S)Nc1ccccc1C(=O)OC (stereo unspecified),0
COc1ccc2c(c1)nc(SCC(=O)c1ccc(Br)s1)n2C,2
CCS(=O)(=O)c1ccc(N=Nc2ccc(O)c3ncccc23)c(OC)c1,625*
Cc1ccccc1C(=O)Nc1ccccc1-n1cccc1,1
CC(Oc1cc(Cl)ccc1Cl)C(=O)N/N=C\c1ccnn1C (stereo unspecified),7
CN(C)S(=O)(=O)c1ccc(N2CCCC2)c(C(=O)Nc2nc(-c3ccc(F)c(F)c3)cs2)c1,414*
COc1ccc(/C(N)=N/OC(=O)Oc2ccccc2)cc1OC,-2
O=C(c1ccco1)N1CCN(C(c2coc3ccc(Cl)cc3c2=O)c2nnnn2C2CCCC2)CC1 (stereo unspecified),0
Cc1ccc(S(=O)(=O)N(C)C)cc1NC(=S)NC(=O)C12CC3CC(CC(C3)C1)C2,388*
C=CCn1c(SCc2ccc(C#N)cc2)nnc1-c1cccc(OC)c1,164*
SMILES,Insulin prom act
Cc1ccc(C2C(C#N)=C(N)SC(N)=C2C#N)cc1,121*
O=C(NCc1ccccn1)c1ccc(Br)s1,529*
CC(C)[C@H](NC(=O)c1ccc(C(C)(C)C)cc1)C(=O)Nc1nnc(C2CC2)s1,-5
CCN1CCN(C(=O)CCc2ccc(S(=O)(=O)NCCc3ccccc3)cc2)CC1,389
Cc1ccc(S(=O)(=O)N(C)CC(=O)N2CCCC2)cc1,267
O=C(/C=C/c1ccc(Cl)cc1)N1CCN(c2ncccn2)CC1,4
CCn1c(SCC(=O)O)nc2ccccc21,0
CCCN(CCC)c1nc(N)nc(-c2cc(Cl)ccc2OC)n1,83*
O=C(CN1C(=O)C2CC=CCC2C1=O)NC1CCCc2ccccc21 (stereo unspecified),83*
O=C(CN1C(=O)c2cccc3cccc(c23)C1=O)N1CCOCC1,-8
O=C(Nc1ccncc1)c1cccs1,-10
CCN(CC)S(=O)(=O)c1cccc(C(=O)Nc2sc3c(c2C(N)=O)CCCC3)c1,-5
CC12COC3(C(=O)Nc4ccccc4F)CC1CCC32C (stereo unspecified),0
COc1ccc(S(=O)(=O)Nc2ccccc2C)cc1,4
CCOc1cc(S(=O)(=O)NC2CCCCCC2)ccc1F,420*
O=C(OCC(=O)c1c[nH]c2ccccc12)c1cc2ccccc2cc1O,0
COc1cc(C2NC(=O)NC(C)=C2C(=O)OC(C)C)ccc1OC(=O)c1ccco1 (stereo unspecified),157
Cc1ccc(-c2cc(-c3nnc(SCC(=O)NC(C)C(C)C)n3N)c3ccccc3n2)cc1 (stereo unspecified),2
O=C(CSc1nc2nn(-c3ccccc3)c(=O)c-2c2n1CCCCC2)NCCCc1ccccc1,133
Cc1ccccc1NC(=S)N(CCc1c(C)[nH]c2ccc(F)cc12)Cc1cccnc1,0
O=C(/C=C/c1ccccc1Cl)NCCc1ccc(F)cc1,3
O=[N+]([O-])c1ccc(-c2ccc(/C=N/Nc3nc(N4CCCCC4)nc(N4CCCCC4)n3)o2)cc1,614*
Cc1cccc(NC(=O)C2CCCN(S(=O)(=O)c3cccc4nsnc34)C2)c1 (stereo unspecified),0
CCOC(=O)/C=C1\NC(C)(C)Cc2cc(OC)c(OC)cc21,-72
Cc1ccc(NS(=O)(=O)c2cccc(C(=O)Nc3cc(C)on3)c2)cc1,369*
SMILES,Insulin prom act
O=C(c1cc(-c2ccccc2)on1)N1CCN(Cc2ccc3c(c2)OCO3)CC1,-5
CN(CC(=O)Nc1cccc([N+](=O)[O-])c1)S(=O)(=O)c1ccccc1,0
Cc1ccc(OCC(=O)NNC(=O)c2cccnc2)cc1C,7
CCc1ccccc1NS(=O)(=O)c1cc(C)ccc1OC,1
CCCC(c1nnnn1C1CCCC1)N1CCN(C(=O)c2ccco2)CC1 (stereo unspecified),181*
CC1CCc2c(nc3sc4c(c3c2N)CCCC4)C1 (stereo unspecified),143
O=C(c1ccc(S(=O)(=O)c2cccc(Cl)c2)c([N+](=O)[O-])c1)N1CCN(c2ccccn2)CC1,0
CC1=C(C)CC(C(=O)Nc2nc(-c3ccc(C)cc3C)c(C)s2)C(C(=O)O)C1 (stereo unspecified),-3
COc1ccc(C(=O)N/N=C/c2ccc(OC)c(OS(=O)(=O)c3ccccc3)c2)cc1,-5
O=C(c1cc(F)ccc1F)C1CCCN(C(=O)CCN2CCCCO2)C1 (stereo unspecified),-8
COc1ccccc1N(C(=O)c1ccncc1)c1nc(-c2ccc([N+](=O)[O-])cc2)cs1,5
O=S(=O)(c1ccc(NC(=S)NCCC(c2ccccc2)c2ccccc2)cc1)N1CCOCC1,5
COC(=O)c1cccc(CSc2nnc(C)s2)c1,-3
Cc1ccc(N/C=C(/C#N)c2ccsc2)cc1C,7
Cc1cccc(C(=O)N[C@H](C(=O)OCC(=O)NC2CCS(=O)(=O)C2)C(C)C)c1 (stereo partly specified),0
COc1ccc(CNC(=O)c2nnn(-c3cccc(C(F)(F)F)c3)c2N)cc1,0
COc1ccc(C)cc1NC(=O)C1CC(=O)N(CCc2ccccc2)C1 (stereo unspecified),8
O=C1S/C(=C/c2ccc(N3CCOCC3)o2)C(=O)N1Cc1ccc(F)cc1,6
Cc1ccc(Cn2c(SCC(=O)NCC3CCCO3)nc3c2c(=O)n(C)c(=O)n3C)cc1 (stereo unspecified),114
COc1ccccc1-n1c(C)cc(C=O)c1C,-7
CNC(=S)/N=C/NOCc1ccc(Cl)cc1Cl,4
COc1ccc(Br)cc1C(=O)Nc1ccc(C(=O)O)cc1,341*
C=CCSc1nc(NC)c2sccc2n1,-80
O=S(NC1CCCCC1)C12CC3CC(CC(C3)C1)C2 (stereo unspecified),0
CN(C)S(=O)(=O)c1ccc(C(=O)Nc2ccc(CCC(=O)N3CCCC3)cc2)cc1,449*
Cc1ccc(-n2c(SCC(=O)N3CCOCC3)nnc2-c2cccnc2)cc1,3
Cc1oc2ccc(NS(=O)(=O)c3ccccc3)cc2c1C(=O)Nc1ccccc1,-3
COc1cccc(C(=O)NCCC2=CCCCC2)c1,7
COc1ccc(-n2c(C)cc(/C=C3\SC(=S)N(Cc4ccco4)C3=O)c2C)cc1,245*
Nn1c(SCC(=O)N2CCOCC2)nnc1-c1ccccc1Cl,111*
